Rows were chosen to be rich in hits. Some 2.4% of all compounds tested hit in one or more screens of this group.
NPY-Y1 PAM-ag: potentiates or activates human NPY-Y1 receptor; P25929; 220,000 tested, 0.37% active; NPY-Y1 expressing cells, potentiator/agonist activation; activation, % at 3.6 µM; in the data active = activation above about 33%, passing the limit was not always enough;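 note: cells stimulated with NPY at EC10 then isoproterenol at EC100; 0% = low agonist plus stimulus and 100% = saturating agonist plus stimulus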
S1P4 antagonist: human S1P4 receptor antagonism | 220,000 tested, 0.26% active | S1P4-expressing cells, antagonist mode, reporter read-out | inhibition, % at 4.98 µM; in the data active = inhibition above about 29%;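 note: 0% = wells stimulated with agonist and 100% = vehicle wells without agonist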
NPY-Y2 PAM-ag: potentiators or agonists of human neuropeptide Y receptor Y2 | P49146 | cells expressing NPY-Y2, potentiator/agonist read-out | activation, % at 3.6 µM | 220,000 tested, 0.45% active | AID 1359; in the data active = activation above about 27%;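 note: cells stimulated with NPY near EC25 plus isoproterenol at EC100; 0% = vehicle plus submaximal agonist and 100% = vehicle plus saturating agonist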
Target sequence (P49146 whole entry, looked up): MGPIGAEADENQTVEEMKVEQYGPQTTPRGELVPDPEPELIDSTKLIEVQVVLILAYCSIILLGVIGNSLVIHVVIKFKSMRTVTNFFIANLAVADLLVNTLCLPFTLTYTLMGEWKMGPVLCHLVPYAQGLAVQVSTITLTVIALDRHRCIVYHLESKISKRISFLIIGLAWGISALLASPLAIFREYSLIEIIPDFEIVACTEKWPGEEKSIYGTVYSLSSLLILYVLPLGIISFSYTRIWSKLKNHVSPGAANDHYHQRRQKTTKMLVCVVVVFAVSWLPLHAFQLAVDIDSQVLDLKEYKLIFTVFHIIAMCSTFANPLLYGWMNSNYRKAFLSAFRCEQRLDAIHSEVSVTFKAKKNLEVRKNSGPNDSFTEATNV
S1P4 agonist: human S1P4 receptor agonism; 220,000 tested, 0.35% active; activation, % at 4.98 µM; S1P4-expressing cell line, agonist reporter assay; O95977; in the data active = activation above about 11%;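 note: 0% = DMSO vehicle and 100% = reference agonist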
NPY Y2 blocker: antagonists of human neuropeptide Y receptor Y2 | P49146 | NPY-Y2 expressing cells, antagonist mode | inhibition, % at 2.7 µM | 140,000 tested, 0.99% active; in the data active = inhibition above about 17%;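 note: 0% = vehicle with agonist challenge and 100% = reference antagonist with challenge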
NPY Y1 blocker: blocks the human neuropeptide Y Y1 receptor. HEK293-CNG Y1 cells, membrane potential fluorescence; NPY at EC95, then isoproterenol. inhibition, % at 3.6 µM. 200,000 tested, 1% active. AID 1040;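 active = inhibition above the campaign mean inhibition of all tested compounds plus 3 SD, cut at about 20% in these data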;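 note: 0% = DMSO wells given NPY plus isoproterenol and 100% = isoproterenol alone without NPY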
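Material: HEK293 cells co-expressing NPY Y1 receptor and cyclic-nucleotide gated channel. Timing: compound incubation 1 h at room temperature, readout 45 min post-stimulation. Signal: fluorescence, membrane potential probe.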
An asterisk follows results filed as active; / = not tested or not shown.

SMILES	NPY-Y1 PAM-ag	S1P4 antagonist	NPY-Y2 PAM-ag	S1P4 agonist	NPY Y2 blocker	NPY Y1 blocker
COC(=O)c1ccc2c(c1)C(C)(C)C(/C=C/c1ccc(OC)c(OC)c1OC)=[N+]2C	-29	6	-32	1	12	15
Cc1c(C(=O)OC2CCC(C)CC2)[nH]c2c1C(=O)CCC2 (centres undefined)	8	0	5	1	1	-5
COc1ccc(OC)c(C2=NOC(C(=O)Nc3cc(C)on3)C2)c1 (centres undefined)	19	-12	-2	2	/	/
O=C(Cc1ccc(Cl)cc1)Nc1ccc2c(c1)C(=O)NC2=O	11	5	10	1	/	-1
O=C(N/N=C/c1ccccc1)c1ccc(OCc2ccccc2)cc1	-3	-23	-20	1	/	11
Cc1cccc(N2CCN(Cc3nc(-c4ccccc4Cl)oc3C)CC2)n1	-18	-21	-39	-2	/	20*
Cc1ccc2c(c1)N(CC(=O)OC(CC(C)C)C(=O)NC1CCCC1)C(=O)CO2 (centres undefined)	-24	3	-14	0	21*	33*
COc1ccc(-c2cc(C(F)(F)F)nc(SCC(=O)Nc3cc(C)on3)n2)cc1OC	-3	0	9	0	22*	7
CCOC(=O)Nc1nc(-c2ccccc2)c(C(=O)c2ccc(Cl)cc2)s1	-37	8	-48	-2	20*	40*
CC(=O)N(C)c1ccc(NS(=O)(=O)c2cc(Cl)ccc2Cl)cc1	-12	6	-29	-2	/	21*
CC1=C(C(=O)N2CCCCC2)C(c2cccs2)C2=C(CCCC2=O)N1 (centres undefined)	-10	-12	13	2	22*	4
O=C(CN(c1ccc(Br)cc1)S(=O)(=O)c1ccc(Cl)c([N+](=O)[O-])c1)NCCc1ccccc1	7	-14	1	0	/	-5
O=C(CSc1n[nH]c(=O)n1-c1ccc2c(c1)OCCO2)Nc1ccccc1	0	-5	9	0	/	/
COc1ccc(-c2cc(C(=O)Nc3nc4ccccc4s3)c3ccccc3n2)cc1OC	-160	-13	-141	0	27*	29*
CC(NC(=S)Nc1ccc(F)cc1)C(c1cccs1)N1CCOCC1 (centres undefined)	23	-6	-1	0	/	0
COc1ccc(-n2c(-c3ccc(Br)cc3)c[n+]3c2CCc2ccccc2-3)cc1	-98	-8	-5	0	25*	59*
CN(C)c1ccc(NC(=O)/C=C/c2ccccc2Cl)cc1	6	-18	4	2	4	0
O=C(Nc1cccc(Cl)c1N1CCCC1)c1ccc(Br)o1	-79	-13	-32	-1	33*	33*
CN1CCN(S(=O)(=O)Cc2ccc(Cl)cc2)CC1	13	12	-5	0	/	/
C=CCc1ccccc1OCC(O)CN(C(C)C)C(C)C (centres undefined)	103*	-3	97*	0	5	-18
COc1ccc(NC(=O)O/N=C2/CCCc3ccc(OC)cc32)cc1	98*	-8	-4	1	5	3
O=[N+]([O-])c1nn(-c2ccc3c(c2)OCCO3)n(O)c1=NCCC1=CCCCC1	-17	7	-21	-2	/	11
CC(C)NCC(O)COc1cccc2[nH]ccc12 (centres undefined)	113*	-7	106*	3	/	-15
COc1ccc(Cn2nnnc2C(c2ccccc2Cl)N2CCN(C3CCCC3)CC2)cc1 (centres undefined)	-7	13	-3	0	20*	28*
Cc1cccc(Cn2c(C)nc3c(N)c(C)c(C)cc32)c1	-6	8	1	2	/	1
SMILES	NPY-Y1 PAM-ag	S1P4 antagonist	NPY-Y2 PAM-ag	S1P4 agonist	NPY Y2 blocker	NPY Y1 blocker
Cc1ccc(CNC(=O)CSc2nc3c(sc4ccccc43)c(=O)n2CCCN2CCCC2)cc1	-32	-2	-22	-1	/	21*
Cc1ccc(S(=O)(=O)/N=C(/Nc2nc(C)cc(C)n2)N2CCOCC2)cc1	0	-20	-6	0	-3	25*
Cc1cnc(C(=O)OCC(=O)N(Cc2ccccc2)C(C)C)cn1	5	-12	-1	2	/	1
CC(=NCc1cccc(Cl)c1)c1nc(-c2ccco2)oc1O	-36	-1	-3	-1	4	2
N=c1n(CCN2CCCCC2)c2ccccc2n1CC(O)c1cccc(Br)c1 (centres undefined)	-39	8	-20	0	32*	41*
Cc1[nH]c2ccc(-c3nnc(SCC(=O)NCc4ccco4)n3Cc3ccccc3)cc2c1C	112*	6	104*	0	2	-5
Cc1ccc(S(=O)(=O)N2CCC(C(=O)Nc3nnc(-c4ccco4)s3)CC2)cc1	44*	-5	52*	-2	0	-8
Fc1cccc(Cc2noc(CN3CCCN(C4Cc5ccccc5C4)CC3)n2)c1	-1	10	-7	-1	/	22*
CC(C)(O)C#Cc1ccc(CN2CCN(CCc3ccccc3)C(CCO)C2)s1 (centres undefined)	-1	13	-7	-1	/	-3
CCOc1cc(/C=N/N=C(\N)c2nonc2N)cc(Br)c1OCc1cccc2ccccc12	-25	11	-7	-1	3	9
O=C(c1cccc(C(F)(F)F)c1)C1CCCN(Cc2cccn2-c2ncccn2)C1 (centres undefined)	-28	6	-47	0	/	33*
COc1ccc(NC(=S)NC(NC(=O)c2cccc(C)c2)C(Cl)(Cl)Cl)c([N+](=O)[O-])c1 (centres undefined)	-29	-38	3	-1	5	3
O=C(CSc1nc(-c2ccc(F)cc2)cc(C(F)(F)F)n1)NCCN1CCOCC1	-14	-13	-6	2	0	-2
CCC(COC(=O)Nc1cccc(C)c1C)NC(=O)OCC(C)C (centres undefined)	-13	8	-4	0	10	3
O=C(N/N=C/c1ccc[nH]1)c1ccc2c(c1)OCO2	-18	-3	-8	1	/	-3
O=[N+]([O-])c1ccc(C2CCCC/C2=N/OCc2ccccc2F)c([N+](=O)[O-])c1 (centres undefined)	-34	2	-32	1	18*	21*
CCCn1c(=N)n(CC(O)COc2cccc(C)c2)c2ccccc21 (centres undefined)	-25	-9	-33	0	42*	26*
COc1cccc(CNc2nc3ccccc3n2CCN2CCCCC2)c1OC	-17	-3	0	3	25*	42*
CCn1cc(CNCc2c(C(=O)N3CCCCC3)nc3c(C)cccn23)cn1	-16	10	-10	-1	/	21*
CC(C)OC(=O)CSc1nc(-c2ccc(F)cc2)cc(C(F)(F)F)n1	-39	4	-1	0	25*	28*
CN(NC(=O)Nc1ccc(Cl)cc1)c1ncc(C(F)(F)F)cc1Cl	5	-5	1	-1	5	1
COC(=O)/C(=N/Nc1ccc(C)cc1)N1CCCc2ccccc21	1	-11	-6	3	19*	29*
O=C(c1cc(-c2ccccc2O)on1)N1CCc2ccccc2C1	-7	-9	-21	0	6	3

Screening data as filed in PubChem.
